Assay outcomes: PubChem, several laboratories
Yeast superoxide = lowers age-related superoxide in aged yeast cells. S. cerevisiae aged cells, superoxide DHE fluorescence; stronger effect = lower value. superoxide response (% of plate mean), % at 10 µM. 330,000 tested, 0.18% active;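 active = superoxide response under a set limit, about three screen SD below normal, cut at about 65% in these data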;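 note: yeast aged for seven days with compound at 30 °C before DHE staining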
AHR activator = activates the human aryl hydrocarbon receptor | P35869 | activation, % at 5 µM | 320,000 tested, 2.5% active | AID 2796 | AHR-responsive luciferase reporter cells, luminescence; in the data active = activation above about 47%
Target sequence (P35869 whole entry, looked up): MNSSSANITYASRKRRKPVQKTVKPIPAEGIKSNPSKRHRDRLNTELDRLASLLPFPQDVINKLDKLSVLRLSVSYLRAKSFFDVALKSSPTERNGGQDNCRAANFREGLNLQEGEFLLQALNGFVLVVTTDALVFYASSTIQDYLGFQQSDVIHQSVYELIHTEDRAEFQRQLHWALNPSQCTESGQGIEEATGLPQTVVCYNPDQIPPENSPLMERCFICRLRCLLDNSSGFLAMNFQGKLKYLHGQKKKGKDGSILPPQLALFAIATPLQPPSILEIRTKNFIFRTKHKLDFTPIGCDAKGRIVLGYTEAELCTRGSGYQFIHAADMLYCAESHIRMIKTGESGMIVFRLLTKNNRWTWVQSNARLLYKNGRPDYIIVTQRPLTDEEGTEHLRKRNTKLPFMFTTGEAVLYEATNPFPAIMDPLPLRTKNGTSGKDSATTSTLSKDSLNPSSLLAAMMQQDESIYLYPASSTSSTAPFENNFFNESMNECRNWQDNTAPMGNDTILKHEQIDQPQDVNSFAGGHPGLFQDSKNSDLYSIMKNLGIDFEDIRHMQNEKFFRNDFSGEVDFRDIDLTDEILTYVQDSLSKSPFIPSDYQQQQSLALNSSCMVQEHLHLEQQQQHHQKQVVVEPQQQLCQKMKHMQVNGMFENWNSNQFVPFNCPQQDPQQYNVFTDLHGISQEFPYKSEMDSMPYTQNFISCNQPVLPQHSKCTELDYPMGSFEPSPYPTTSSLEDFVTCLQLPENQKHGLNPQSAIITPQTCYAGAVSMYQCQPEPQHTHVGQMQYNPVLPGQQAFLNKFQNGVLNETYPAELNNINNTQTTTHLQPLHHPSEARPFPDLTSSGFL
SR-BI DiI inh = blocks mouse SR-BI lipid uptake from DiI-HDL | ldlA[mSR-BI] CHO cells, DiI-HDL uptake fluorescence, 3 h | inhibition, % at 12.5 µM | 320,000 tested, 0.96% active;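 active = mean replicate inhibition of at least 70% and a set share of replicates each scoring 70 or more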
SMARCA2 act = increases SMARCA2 function in MMTV reporter cells; MG213 cells, MMTV-luciferase reporter, dexamethasone, overnight; activation, % at 9.1 µM; 370,000 tested, 1% active; AID 652017; in the data active = activation above about 7.8%
Hep lipid drop = hepatic lipid droplet formation modulation; inhibition, % at 6.5 µM; AML12 mouse hepatocytes, oleate lipid droplets, BODIPY imaging; 240,000 tested, 0.4% active;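 active = lipid droplet intensity inhibited by at least 50%, with more than 500 cells counted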
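Test system: AML12 mouse liver cells; schedule: overnight exposure; technique: high-content imaging of BODIPY-stained droplets and DAPI nuclei; read-out: % inhibition of corrected integrated BODIPY droplet signal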
SR-BI uptake up = enhances SR-BI lipid uptake from DiI-HDL. 320,000 tested, 0.096% active. activation, % at 12.5 µM. CHO ldlA[mSR-BI] cells, DiI-HDL uptake fluorescence, 3 h; 100 = double the neutral-control signal;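 active = mean replicate activation of at least 60% and every replicate at or above 60%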
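Assay system: CHO ldlA[mSR-BI] cells, LDL receptor-null, SR-BI overexpressing; medium: Ham's F12 with 0.5% BSA, HEPES 25 mM, pH 7.4; also added: DiI-HDL 10 µg/mL; timing: 3 h uptake period with compound, 37 °C; signal: DiI fluorescence, bottom read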
Hep lipid conf = hepatic lipid droplet formation inhibition, confirmed; inhibition, % at 5.2 µM; shares compounds with Hep lipid drop; 870 tested, 65% active; AML12 mouse hepatocytes, BODIPY lipid droplet imaging; droplets induced with 100 µM oleic acid;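 active = inhibition of lipid droplet metric at least 50%, with more than 300 cells in each of four replicates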
AML12 cytotox = counter-screen for cytotoxicity in AML12 mouse hepatocytes; shares compounds with Hep lipid drop; DAPI nuclear morphology cytotoxicity imaging; stronger effect = higher value; cells fed 100 µM oleate overnight; z-score at 5 µM; 870 tested, 3% active; AID 463200; in the data active = z-score above about 6.3;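 note: compound exposure lasted overnight at 37 °C before fixation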
AML12 tox ATP = confirmation of cytotoxicity in AML12 mouse hepatocytes. 530 tested, under 10 active. AML12 mouse hepatocyte viability, ATP luminescence; cells loaded with 100 µM oleic acid. cytotoxicity, % at 50 µM. shares compounds with Hep lipid drop;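 active = cytotoxicity above 50% in each of four replicates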;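 note: compound exposure lasted overnight at 37 °C before the ATP read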
Each line names hits and unclear results; the compound was inactive in the other large screens (follow-up assays come after a bar, where shown). Shown are actives, neighbours in structure and some others; about 4.3% of the full set was active somewhere.

COc1ccc(N(CN2C(=O)c3ccccc3C2=O)C(=O)C(C)C)cc1	none (no result: Hep lipid drop)
O=C1C(NS(=O)(=O)c2cccs2)=C(N2CCN(c3cccc(Cl)c3)CC2)C(=O)c2ccccc21	SR-BI DiI inh 81, Hep lipid drop 61 | Hep lipid conf 112 | AML12 cytotox inactive | AML12 tox ATP inactive
CC1CCN(C2=C(NS(=O)(=O)c3ccc(Br)cc3)C(=O)c3ccccc3C2=O)CC1	Hep lipid drop 60 | Hep lipid conf 114 | AML12 cytotox inactive | AML12 tox ATP inactive
NC(=O)CC(NC(=O)Cc1cccc2ccccc12)c1ccc(N2CCCCCCC2)c([N+](=O)[O-])c1 (configuration not stated)	none (no result: Hep lipid drop)
CCOc1ccccc1Nc1nc(-c2sc(C)nc2C)cs1	none
CCN(CC)C(=O)c1oc(=O)c2ccccc2c1-c1ccc(C)cc1	none (no result: Yeast superoxide, AHR activator, SR-BI DiI inh, Hep lipid drop, SR-BI uptake up)
CCc1cc(SC#N)cc(C)c1NC(=O)CCl	Hep lipid drop 68 | Hep lipid conf inactive | AML12 cytotox inactive
CCOC(=O)c1cc(-c2ccc(C)cc2)nc2nc(SC)[nH]c(=O)c12	Hep lipid drop 104.3 | Hep lipid conf 107.2 | AML12 cytotox inactive
CCN1CCN(Cc2ccc(NC(=O)c3ccc(C)c(NC(=O)C(=O)c4c[nH]c5ccccc45)c3)cc2C(F)(F)F)CC1	Hep lipid drop 63.0 | Hep lipid conf inactive | AML12 cytotox 6.33
COc1cc(OC)c(NC(=O)c2c(-c3ccccc3)noc2C)cc1Cl	none
CCc1c(C#N)c(SCCC(=O)Nc2ccc(OC)cc2)nc2c1C(=O)CC(C)(C)C2	Hep lipid drop 54.1 | Hep lipid conf 88.8 | AML12 cytotox inactive | AML12 tox ATP inactive
Cc1ccc(N2C(N)=C(C#N)C(c3cc(CN4CCOCC4)cs3)C3=C2CC(C)(C)CC3=O)cc1 (configuration not stated)	Hep lipid drop 75.0 | Hep lipid conf 86.8 | AML12 cytotox inactive | AML12 tox ATP inactive
O=C(/C=C/c1ccc(Cl)cc1)NC(=S)Nc1ccc(NC(=O)c2ccco2)cc1	Hep lipid drop 57 | Hep lipid conf inactive | AML12 cytotox inactive
Cc1ccc(Nc2nc(N)c([N+](=O)[O-])c(N3CCC(C)CC3)n2)cc1C	none
CC(C)(C)C(=O)/C=c1\[nH]c(=O)/c(=C\c2ccc(F)cc2)s1	Hep lipid drop 67 | Hep lipid conf 98 | AML12 cytotox inactive | AML12 tox ATP inactive
O=C(c1c(F)cccc1F)N1CCC(Oc2cccnc2)CC1	none (no result: Yeast superoxide, AHR activator, SR-BI DiI inh, Hep lipid drop, SR-BI uptake up)
CCCCCc1cc(=O)oc2c(C(CCN3CCCC(C)C3)c3ccc(N(C)C)cc3)c(OC)cc(OC)c12 (configuration not stated)	Hep lipid drop 61.8 (no result: SMARCA2 act) | Hep lipid conf inactive | AML12 cytotox inactive
CCOc1ccc2nc(NC(=O)CSc3nc4ccccc4c(=O)n3Cc3ccco3)sc2c1	Hep lipid drop 57 | Hep lipid conf 106 | AML12 cytotox inactive | AML12 tox ATP inactive
CCOC(=O)c1cc(-c2ccc(F)cc2)n(CC(=O)NC(C)CC)c1C (configuration not stated)	Hep lipid drop 69.6 | Hep lipid conf 65.8 | AML12 cytotox inactive | AML12 tox ATP inactive
Cc1ccc(OCCNC(=O)[C@@H](Cc2ccccc2)NC(=O)[C@H]2O[C@@H](n3ccc(=O)[nH]c3=O)[C@H](O)[C@@H]2O)cc1C	none (no result: Yeast superoxide, AHR activator, SR-BI DiI inh, Hep lipid drop, SR-BI uptake up)
COCC(=O)N[C@@H]1C[C@@H]2O[C@H](CO)CC[C@@H]2O[C@@H]1CCc1ccc(-c2ccccc2)cc1	none (no result: Yeast superoxide, AHR activator, SR-BI DiI inh, Hep lipid drop, SR-BI uptake up)
C/C(=C\c1ccccc1F)C(=O)c1c(C)cc(C)[nH]c1=O	none
C=CCN1C(=O)/C(=C/c2ccc(O)cc2)S/C1=N/c1nccs1	none
CC(C)C(C)(C#N)NC(=O)CSc1nc2scc(-c3ccc(F)cc3)c2c(=O)n1Cc1ccccc1 (configuration not stated)	Hep lipid drop 105 | Hep lipid conf 113 | AML12 cytotox inactive
O=C1C(NS(=O)(=O)c2ccccc2)=C(N2CCN(c3ccc(F)cc3)CC2)C(=O)c2ccccc21	AHR activator 66, SR-BI DiI inh 87, Hep lipid drop 79 | Hep lipid conf 81 | AML12 cytotox inactive | AML12 tox ATP inactive
COc1cc(NC(=O)c2cccs2)c(OC)cc1NC(=O)CCC(=O)Nc1ccc2ncccc2c1	Hep lipid drop 68.3 (no result: Yeast superoxide, AHR activator) | Hep lipid conf 95.4 | AML12 cytotox inactive | AML12 tox ATP inactive
Cc1ccc(C2/C(=C(/O)c3cnn(-c4ccccc4)c3C)C(=O)C(=O)N2CCCN2CCOCC2)o1 (configuration not stated)	Hep lipid drop 96 (no result: SR-BI DiI inh, SMARCA2 act, SR-BI uptake up) | Hep lipid conf inactive | AML12 cytotox inactive
COc1ccc(CC(=O)Nc2ccc(C)cc2S(=O)(=O)N2CCOCC2)cc1OC	none (no result: Yeast superoxide, AHR activator, SR-BI DiI inh, Hep lipid drop, SR-BI uptake up)
Cc1ccc(N2C(N)=C(C#N)C(c3ccsc3)C3=C2CC(C)(C)CC3=O)cc1 (configuration not stated)	none (no result: Hep lipid drop)
COc1cccc(C2NC(=S)N(Cc3ccc(Br)cc3)C(C)=C2C(C)=O)c1 (configuration not stated)	none (no result: Yeast superoxide, AHR activator, SR-BI DiI inh, Hep lipid drop, SR-BI uptake up)
COC(=O)[C@]12C[C@H](CC(=O)N3CCC(c4ccccc4)CC3)C(=O)N(CCC3=CCCCC3)C1=C[C@H](C1CCCC1)O[C@@H]2C	none (no result: Yeast superoxide, AHR activator, SR-BI DiI inh, Hep lipid drop, SR-BI uptake up)
CC(C)C[C@H]1COc2cccc(F)c2S(=O)(=O)N1Cc1cn(Cc2ccc(C(F)(F)F)cc2)nn1	none (no result: Yeast superoxide, AHR activator, SR-BI DiI inh, Hep lipid drop, SR-BI uptake up)
O=C(c1ccccc1)C1C(c2ccccc2)C1[N+](=O)[O-] (configuration not stated)	none
CC(Oc1ccccc1)C(=O)Nc1nc(-c2ccccn2)cs1 (configuration not stated)	none (no result: Yeast superoxide, AHR activator, Hep lipid drop)
O=C1CCc2ccccc2O1	none (no result: Hep lipid drop)
Cc1cccc(NC(=O)c2nc[nH]c2C(=O)N(C)CCO)c1	none (no result: Yeast superoxide, AHR activator, SR-BI DiI inh, Hep lipid drop, SR-BI uptake up)
CCN(C(=O)[C@@H](C1CC1)[C@@H](O)c1ccc(C(C)=O)cc1)c1ccccc1	none (no result: Yeast superoxide, AHR activator, SR-BI DiI inh, Hep lipid drop, SR-BI uptake up)
Cc1c(C(=O)O)sc2nc3n(c(=O)c12)CCC(C)CC3 (configuration not stated)	Hep lipid drop 93 | Hep lipid conf inactive | AML12 cytotox inactive
Cc1cccc(Nc2nc(N)c([N+](=O)[O-])c(N3CCCC(C)C3)n2)c1 (configuration not stated)	Hep lipid drop 62.0 | Hep lipid conf 90.8 | AML12 cytotox inactive | AML12 tox ATP 74.4
O=C(CSC1=NC2(CCCCCC2)N=C1c1ccccc1)Nc1ccc2c(c1)OCCO2	Hep lipid drop 58.6 | Hep lipid conf 69.2 | AML12 cytotox inactive | AML12 tox ATP inactive
CCN(CC(=O)Nc1c(F)cccc1F)C(=O)CCCc1c[nH]c2ccccc12	Hep lipid drop 82 | Hep lipid conf 105 | AML12 cytotox inactive | AML12 tox ATP inactive
CC(Sc1nnc(Nc2ccccc2)s1)C(=O)Nc1nc(-c2ccccc2)cs1 (configuration not stated)	Hep lipid drop 54 | Hep lipid conf 96 | AML12 cytotox inactive | AML12 tox ATP inactive
